# CDK5 p35 inh – inhibitors of human CDK5/p35 kinase, primary screen, biochemical, single concentration. 0.01% of 330,000 active. inhibition, % at 10 µM. AID 488839, 2010. Recombinant CDK5/p35, ADP-Glo luminescence, 60 min. Cyclin-dependent kinase 5 (Homo sapiens) + Cyclin-dependent kinase 5 activator 1 (Homo …;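 active = highest replicate inhibition of at least 50% and at least 75% of replicates reaching 50%; inconclusive = only one of the two criteria met; inactive = both criteria failed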;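 also: plate controls were DMSO neutral control for no effect and GW8510 at 10 µM for full effect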
# dFosB activator – activators of delta FosB homodimer, primary screen, biochemical, fluorescence polarization, TAMRA-CDK5 oligo, single point; Protein FosB (Mus musculus), P13346; purified delta FosB; percent of positive-control signal above neutral wells; activation, % at 25 µM; 0.99% of 340,000 active;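 active = mean activation above about 17%, with every replicate also reaching it, limit read from the data, passing the limit was not always enough; inconclusive = only one of the two conditions met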
# Target sequence (P13346 whole entry, looked up): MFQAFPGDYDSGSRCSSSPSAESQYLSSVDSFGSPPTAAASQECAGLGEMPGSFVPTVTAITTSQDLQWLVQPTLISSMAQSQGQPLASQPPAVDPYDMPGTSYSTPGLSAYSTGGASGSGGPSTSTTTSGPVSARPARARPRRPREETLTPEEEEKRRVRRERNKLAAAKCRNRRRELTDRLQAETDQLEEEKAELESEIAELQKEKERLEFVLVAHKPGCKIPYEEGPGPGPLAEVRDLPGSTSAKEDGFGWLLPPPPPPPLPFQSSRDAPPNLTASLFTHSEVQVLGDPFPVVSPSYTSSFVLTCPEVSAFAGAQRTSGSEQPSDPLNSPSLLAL
# Statin myotox sup – suppressors of statin myotoxicity in C2C12 myotubes, primary screen, cell-based, single point, plate reader | AID 602340, 2012 | 0.78% of 330,000 active | rescue of ATP level, % at 7.49 µM | C2C12 myotubes + simvastatin, ATP luminescence, 48 h; scaled: DMSO 0, geranylgeraniol control 100;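 active = mean ATP rescue above about 67%, or every replicate alone reaching that limit, limit read from the data, passing the limit was not always enough; inconclusive = no clear call, values can overlap the other calls; inactive = mean under the limit and some replicate under it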;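 also: myotubes were challenged with 10 µM simvastatin during compound exposure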
# CAL PDZ FP-1 – untagged CAL PDZ binding inhibitors, primary screen, biochemical, fluorescence polarization, HTS. purified CAL PDZ, TMR-peptide fluorescence polarization, 1 h. 0.92% of 300,000 active. Golgi-associated PDZ and coiled-coil motif-containing protein (Homo sapiens), Q9HD26. AID 602252, 2012. inhibition, % at 24.9 µM;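 active = mean inhibition of at least 30% with at least half of replicates also reaching 30%; inconclusive = no clear call, values can overlap the other calls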;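 also: 0% = DMSO neutral control and 100% = excess unlabeled competitor peptide PRC23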
# S100A4 inh HTS – inhibitors of S100A4-myosin IIA peptide binding, primary screen, biochemical, fluorescence polarization, TAMRA-MyoIIA peptide; inhibition, % at 10.7 µM; 0.14% of 360,000 active;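 active = mean inhibition of at least 70% across replicates, with every replicate also reaching that level; inconclusive = mean inhibition reaches 70% but some replicates fall short; inactive = mean inhibition below 70%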
# Target sequence (P26447 whole entry, looked up): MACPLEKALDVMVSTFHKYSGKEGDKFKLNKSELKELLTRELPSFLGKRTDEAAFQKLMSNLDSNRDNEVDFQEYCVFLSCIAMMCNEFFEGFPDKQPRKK
#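 Assay system: human S100A4 monomer with TAMRA-labelled myosin IIA peptide / Buffer or medium: Calcium-containing HEPES buffer, pH 7.2 / Reagent: TAMRA-labelled myosin IIA heavy-chain peptide probe, 5 nM / Compound: one dose per compound / Timing: polarization read 5 min after assay mix addition, stable 5–60 min / Benchmarks: neutral control DMSO, positive control TFP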
# CAL PDZ FP-2 – CAL PDZ peptide-binding inhibitors, primary screen, biochemical, fluorescence polarization, Cer-tagged CAL PDZ, HTS. AID 504414, 2011. purified CAL PDZ, TMR-peptide fluorescence polarization, 1 h. 0.02% of 330,000 active. Golgi-associated PDZ and coiled-coil motif-containing protein (Homo sapiens), Q9HD26. inhibition, % at 20 µM;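 active = highest replicate inhibition of at least 40%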;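 also: plate controls were DMSO neutral control wells for no effect and unlabeled competitor peptide control wells for full effect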
#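 Material: tagged CAL PDZ domain; buffer or medium: 25 mM sodium phosphate pH 7.4, 150 mM NaCl, TCEP, IgG, Thesit; compound dosing: single point, 20 µM; schedule: 1 h incubation at room temperature before polarization reading; measured by: FP readout, S and P plane fluorescence; read-out basis: percent inhibition from loss of millipolarization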
# Active calls of the source: *; ? = inconclusive; / = no result shown. In the library only some 2% were active in any assay of this set; here they are far more common.
SMILES,CDK5 p35 inh,dFosB activator,Statin myotox sup,CAL PDZ FP-1,S100A4 inh HTS,CAL PDZ FP-2
O=C(C[C@H]1C/C=C\C[C@@H](Cc2ccc(F)cc2)C(=O)OC[C@H]2CCCN2C1=O)NCCO,-1,-6,6,-3,13,-1
COc1ccc(-c2nn(-c3ccccc3)cc2/C=N/N=C(N)N)cc1OC,1,68*,/,-16,/,-9
COc1ccc(CN2CC3(CN(C(=O)c4ccccc4)C3)c3c([nH]c4cc(OC)ccc34)[C@H]2CO)cc1,/,/,/,/,73*,/
CC1(c2ccc(Cl)cc2)NC(=S)N2C1NC(=S)N2c1ccccc1 (stereo unspecified),-2,-8,21,-2,-1,-3
CCOC(=O)c1c(C)[nH]c(N=Nc2ccccc2)c1C,-1,-5,-11,-4,/,0
COc1ccc(NC(=O)NCc2ccccn2)cc1,0,5,110*,-4,/,/
COc1ccc(C(=O)CSc2cc(C)nc(SCC(=O)c3ccc(C)cc3)n2)cc1,0,1,-16,4,/,/
CCCCC1(CC)C(=O)NC(=O)NC1=Nc1ccc(OC)cc1 (stereo unspecified),-2,2,2,/,/,-1
CSc1nsc(/C=C/Nc2cccc(Cl)c2)c1C#N,0,-6,8,-2,/,2
OCCCc1cn(Cc2ccccc2)c2ccccc12,0,-11,6,56*,6,/
C[C@@H]1CN([C@H](C)CO)C(=O)c2cc(NC(=O)Nc3ccc(C(F)(F)F)cc3)ccc2O[C@@H]1CN(C)Cc1ccc(C(=O)Nc2ccccc2N)cc1,/,/,113*,/,-1,/
O=C1NN=C(c2ccccc2)CC1c1ccc(Cl)cc1Cl (stereo unspecified),-3,-3,3,-2,0,0
C/C=C/c1ccc([C@@H]2[C@H]3CN(C(=O)Nc4cc(F)ccc4F)CCCCN3[C@H]2CO)cc1,/,/,-53,/,-3,/
CCCNc1nc2c(c(=O)[nH]c(=O)n2C)n1Cc1cccc(Br)c1,1,-7,16,36*,/,/
OCCNc1ncnc2c1c(-c1ccccc1)c(-c1ccccc1)n2Cc1ccco1,0,-17,-25,66*,/,-2
O=C(COC(=O)c1ccc2c(c1)OCO2)NCc1ccc2c(c1)OCO2,5,3,-1,-2,/,1
COc1cccc(C(=O)N(c2ccccc2)C2C=CS(=O)(=O)C2)c1 (stereo unspecified),-2,-5,/,-3,-2,0
Cc1cccc(NS(=O)(=O)c2cccc(C(=O)N3CCCC(C(F)(F)F)C3)c2)c1 (stereo unspecified),1,-5,11,-2,-4,-2
COc1ccc(CNC[C@@H](CCCCN(C)Cc2ccc(OC)cc2)N2C[C@H](c3ccccc3)N(CCc3ccc(Cl)c(Cl)c3)C(=O)C2=O)cc1,0,46*,-395,0,/,-7
O=C(NC(Cc1ccccc1)C(=O)O)/C(=C\c1ccc(F)cc1)NC(=O)c1ccco1 (stereo unspecified),0,-7,1,-8,-1,1
CN(c1ccccc1C(=O)Nc1ccc2c(c1)OCCO2)S(C)(=O)=O,-2,0,0,-2,/,1
N/C(=N\OC(=O)COc1ccc(Br)cc1Cl)c1cccnc1,0,20*,/,-6,-7,-1
CCOC(=O)c1sc2nc(CSc3nc4ccccc4n3CC)[nH]c(=O)c2c1C,1,-11,-25,-4,/,-1
C[C@H]1CN([C@@H](C)CO)C(=O)Cc2cc(NC(=O)Cc3cn(C)c4ccccc34)ccc2O[C@@H]1CN(C)Cc1ccc(-c2ccccc2)cc1,/,/,60,/,3,/
O=c1ccnc(NCCc2ccccc2)[nH]1,-4,-2,99*,-2,/,-1
SMILES,CDK5 p35 inh,dFosB activator,Statin myotox sup,CAL PDZ FP-1,S100A4 inh HTS,CAL PDZ FP-2
Cc1cccc(Nc2nc(NCc3ccco3)nc(N)c2[N+](=O)[O-])c1,-1,5,4,-5,-1,2
CCOc1ccc(NC(=O)CN(Cc2ccccc2)S(C)(=O)=O)cc1,-3,-10,110*,1,/,-3
CC1CCc2nc(NC(=O)CN3CCOCC3)sc2C1 (stereo unspecified),-3,0,0,-1,/,0
Cc1ccccc1NC(=O)Nc1ccccn1,1,-1,4,-3,29,0
COc1ccc(/C(O)=C2/C(=O)C(=O)N(CCN(C)C)C2c2ccccn2)cc1OC (stereo unspecified),-1,-3,118*,-4,/,0
CCOC(=O)N1CCN(c2c(N3CCN(c4cc(C)ccc4C)CC3)c(=O)c2=O)CC1,-1,-1,102*,/,0,-1
CCOC(=O)N1CCN(S(=O)(=O)c2ccc3[nH]cc(C(=O)O)c(=O)c3c2)CC1,1,-3,97*,2,/,0
O=C(Nc1nnc(Cc2ccccc2)s1)c1ccco1,0,-5,8,-5,9,0
Cn1cc(S(=O)(=O)N2CCc3ccccc32)cc1C(=O)NC1CCCCC1,0,-3,0,/,-2,0
CN(C)CC(=O)N[C@H]1CC[C@@H](CC(=O)NCc2ccc(Cl)cc2)O[C@@H]1CO,/,/,-6,/,82*,/
Cc1occc1C(=O)N/N=C/c1ccc(N(C)C)cc1,29,-9,-34,-6,-4,2
CC1CCN(CCCNC(=O)c2ccc3c(=O)n(Cc4ccc(Cl)cc4)c(=S)[nH]c3c2)CC1,-1,-46,-5,-1,-3,66*
C[C@H](CO)N1C[C@H](C)[C@H](CN(C)CC2CC2)Oc2ccc(NC(=O)Cc3ccccc3)cc2CC1=O,/,/,-16,/,4,/
O=C(CCCN1C(=O)c2ccccc2C1=O)NCCCn1ccnc1,-1,6,7,49*,-14,0
O=C(c1cnc2nc3ccccc3n2c1)c1cc(F)ccc1O,0,0,/,-5,-2,-3
c1ccc(-c2csc3nnc(SCc4ccc5c(c4)OCCO5)n23)cc1,-1,-9,157*,/,/,-2
Cc1ccsc1/C=C1/SC(=O)N(CC(=O)N2CCOCC2)C1=O,0,1,3,-2,/,-1
Cc1cc(N2CC(C(=O)O)CC2=O)ccc1Br (stereo unspecified),-1,-1,76*,-5,/,0

# Compound activity from PubChem.
